In assay [1] the target is T1, Alpha-1B adrenergic receptor (Homo sapiens, UniProt P35368).
T1 sequence (P35368 whole entry): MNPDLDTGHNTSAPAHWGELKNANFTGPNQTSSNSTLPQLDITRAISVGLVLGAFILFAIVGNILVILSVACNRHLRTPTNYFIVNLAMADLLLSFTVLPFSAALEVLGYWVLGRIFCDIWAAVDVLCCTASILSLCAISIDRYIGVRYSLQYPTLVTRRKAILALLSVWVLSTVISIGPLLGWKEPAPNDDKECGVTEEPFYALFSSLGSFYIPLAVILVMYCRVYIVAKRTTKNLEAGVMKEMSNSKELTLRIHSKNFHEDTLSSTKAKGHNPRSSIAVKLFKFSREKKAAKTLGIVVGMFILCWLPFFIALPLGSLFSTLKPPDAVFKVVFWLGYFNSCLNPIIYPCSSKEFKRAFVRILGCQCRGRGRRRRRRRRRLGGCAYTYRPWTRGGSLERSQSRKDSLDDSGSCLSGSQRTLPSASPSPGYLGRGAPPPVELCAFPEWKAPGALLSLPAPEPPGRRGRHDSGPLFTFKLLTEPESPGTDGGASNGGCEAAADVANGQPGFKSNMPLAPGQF
Nature of the assay: Binding affinity to human alpha1B adrenergic receptor.

The target in assay [2] is T2, Alpha-1B adrenergic receptor (Rattus norvegicus) (UniProt P15823).
T2 sequence (whole entry): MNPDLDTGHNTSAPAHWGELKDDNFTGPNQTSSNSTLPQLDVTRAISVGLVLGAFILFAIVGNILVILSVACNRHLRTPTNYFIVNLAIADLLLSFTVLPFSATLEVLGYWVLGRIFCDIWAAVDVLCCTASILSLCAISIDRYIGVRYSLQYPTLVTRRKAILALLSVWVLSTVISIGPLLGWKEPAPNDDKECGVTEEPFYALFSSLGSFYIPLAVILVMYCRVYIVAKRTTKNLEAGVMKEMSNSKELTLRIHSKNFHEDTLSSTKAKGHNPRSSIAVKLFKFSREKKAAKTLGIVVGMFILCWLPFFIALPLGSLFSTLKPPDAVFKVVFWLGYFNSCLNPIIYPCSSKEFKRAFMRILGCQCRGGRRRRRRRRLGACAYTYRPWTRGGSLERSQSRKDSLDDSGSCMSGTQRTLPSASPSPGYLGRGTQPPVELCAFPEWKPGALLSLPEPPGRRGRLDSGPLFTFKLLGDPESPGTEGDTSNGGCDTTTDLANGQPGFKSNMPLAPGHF
The assay can be described thus: Antagonist activity at alpha1B adrenergic receptor in Wistar rat spleen assessed as inhibition of phenylephrine-induced contraction incubated for 30 mins in presence of beta-adrenoceptor blocker propranolol hydrochloride. The assay is classed as functional. The gist of the method: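 Spleen bisected longitudinally into strips in Krebs with propranolol 4 μM, held at 1 g and equilibrated 2 h. Two isometric cumulative phenylephrine curves, each followed by 30 min washing. Third curve after 30 min vehicle or antagonist. Potency as pA2 (Schild) or pKB at one concentration (van Rossum). Responses as % of control maximum; n ≥ 4.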

Assay [3] deals with T1, Alpha-1B adrenergic receptor. The assay can be described thus: Displacement of [3H]prazosin from human alpha1B adrenergic receptor expressed in CHO cell membranes after 30 mins by rapid filtration method. The gist of the method: (§1)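 Membranes (30 μg protein) from CHO cells stably transfected with the human α1a, α1b or α1d receptor. Incubated 30 min at 25 °C in 50 mM Tris-HCl pH 7.4 with 0.1–0.4 nM [3H]prazosin and competitor 1 pM–10 μM. Nonspecific binding defined by 10 μM phentolamine. Stopped by rapid filtration through PEI-treated filters. IC50 converted to Ki by Cheng-Prusoff; pKi from 2–3 experiments in triplicate.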
A general note: Loss of bound radioactivity is the signal in a displacement assay; it reports binding, not function.

For assay [4], the target named is T3, Alpha-1A adrenergic receptor (Rattus norvegicus, UniProt P43140).
T3 sequence (P43140 whole entry): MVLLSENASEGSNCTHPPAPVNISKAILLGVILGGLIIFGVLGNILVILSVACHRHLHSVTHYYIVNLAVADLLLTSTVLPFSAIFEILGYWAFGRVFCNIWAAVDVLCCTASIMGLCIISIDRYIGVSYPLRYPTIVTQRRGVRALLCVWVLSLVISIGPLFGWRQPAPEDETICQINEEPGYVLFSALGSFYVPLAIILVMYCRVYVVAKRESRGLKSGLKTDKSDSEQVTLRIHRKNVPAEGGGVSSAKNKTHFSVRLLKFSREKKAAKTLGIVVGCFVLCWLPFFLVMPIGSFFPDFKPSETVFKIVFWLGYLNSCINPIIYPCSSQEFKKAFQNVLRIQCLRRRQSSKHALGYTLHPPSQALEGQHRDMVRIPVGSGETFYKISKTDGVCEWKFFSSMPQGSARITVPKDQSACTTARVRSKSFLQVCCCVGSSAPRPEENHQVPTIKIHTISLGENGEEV
Nature of the assay: Antagonist activity at alpha1A adrenergic receptor in Wistar rat prostatic rat vas deferens assessed as inhibition of noradrenaline-induced contraction preincubated for 30 mins followed by noradrenaline addition measured after 45 mins in presence of cocaine hydrochloride. The assay is classed as functional. The note with it: read-out: pA2 (converted). The method, boiled down: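 Prostatic rat vas deferens, 2 cm portions, held at 0.35 g in Tyrode (pH 7.4, 37 °C, 95% O2/5% CO2). Cocaine 10 μM added 20 min before the agonist. Tissue equilibrated 45 min and primed twice with 10 μM noradrenaline. Isotonic cumulative noradrenaline curves were run before and after 30 min antagonist. pA2 came from Schild plots (≥3 concentrations); otherwise pKB (van Rossum). n ≥ 4.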

Assay [5] addresses T4, Alpha-1A adrenergic receptor (Homo sapiens, UniProt P35348).
T4 sequence (P35348 whole entry): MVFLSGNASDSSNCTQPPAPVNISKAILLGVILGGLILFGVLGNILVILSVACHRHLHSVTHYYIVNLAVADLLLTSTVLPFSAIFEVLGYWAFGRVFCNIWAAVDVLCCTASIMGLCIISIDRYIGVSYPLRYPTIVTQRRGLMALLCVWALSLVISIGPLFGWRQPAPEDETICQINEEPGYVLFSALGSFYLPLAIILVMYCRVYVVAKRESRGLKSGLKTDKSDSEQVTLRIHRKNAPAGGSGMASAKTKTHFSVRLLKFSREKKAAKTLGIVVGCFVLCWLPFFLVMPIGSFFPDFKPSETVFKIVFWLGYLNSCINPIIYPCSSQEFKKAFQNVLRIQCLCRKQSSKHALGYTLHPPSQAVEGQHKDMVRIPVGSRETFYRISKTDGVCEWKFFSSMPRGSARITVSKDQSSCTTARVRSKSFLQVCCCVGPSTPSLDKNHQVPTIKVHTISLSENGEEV
Nature of the assay: Displacement of [3H]prazosin from human alpha1A adrenergic receptor expressed in CHO cell membranes after 30 mins by rapid filtration method. The method, boiled down: as §1

Assay [6] has as its target T5, Alpha-1D adrenergic receptor (Homo sapiens, UniProt P25100).
T5 sequence (P25100 whole entry): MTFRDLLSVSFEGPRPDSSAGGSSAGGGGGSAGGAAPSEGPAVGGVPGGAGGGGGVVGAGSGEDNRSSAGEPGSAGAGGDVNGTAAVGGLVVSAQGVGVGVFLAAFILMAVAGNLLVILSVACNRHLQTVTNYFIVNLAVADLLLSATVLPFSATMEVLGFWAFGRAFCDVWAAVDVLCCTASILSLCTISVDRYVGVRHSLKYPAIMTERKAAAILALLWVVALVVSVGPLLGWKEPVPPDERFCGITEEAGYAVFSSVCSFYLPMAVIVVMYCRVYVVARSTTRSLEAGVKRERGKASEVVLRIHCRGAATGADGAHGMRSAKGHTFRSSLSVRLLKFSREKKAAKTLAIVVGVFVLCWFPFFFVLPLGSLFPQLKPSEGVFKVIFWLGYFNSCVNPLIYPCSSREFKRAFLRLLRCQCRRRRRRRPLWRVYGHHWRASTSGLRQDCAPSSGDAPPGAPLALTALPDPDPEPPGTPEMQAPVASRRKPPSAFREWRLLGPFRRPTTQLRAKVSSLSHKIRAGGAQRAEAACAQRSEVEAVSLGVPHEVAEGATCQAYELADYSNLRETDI
The assay can be described thus: Displacement of [3H]prazosin from human alpha1D adrenergic receptor expressed in CHO cell membranes after 30 mins by rapid filtration method. The gist of the method: as §1

Consider `COc1cc2nc(N3CCN(C(=O)c4ccco4)[C@H]4CCCC[C@H]43)nc(N)c2cc1OC` [CYCLAZOSIN], for which the Ki – broadly, the equilibrium dissociation constant of an inhibitor or competing ligand from its target – in assay [1] is 0.135 to 0.692 nM. Besides, the pKb (usually the Kb on a negative log10 scale, so that one unit is a factor of ten) in assay [2] turned out to be 8.86.

With `COc1cc2nc(N3CCN(C(=O)c4ccco4)[C@@H]4CCCC[C@@H]43)nc(N)c2cc1OC`, the Ki in assay [3] is 0.0708 nM; in assay [5], 0.589 nM; in assay [6] it was 0.0603 nM. The Kb in assay [4] is 0.589 nM. Also, the pKb in assay [2] stood at 9.67.

The values are drawn from ChEMBL document CHEMBL4118202, “Chiral analogues of (+)-cyclazosin as potent α1B-adrenoceptor selective antagonist” (Bioorg Med Chem, 2018).
